Screening results as filed in PubChem BioAssay.
ANO1 activ: mouse TMEM16A channel activation, primary screen | HEK293 TMEM16A/YFP-H148Q/I152L, iodide quench fluorescence; active compounds read low | B-score at 10 µM | 0.3% of 340,000 active | AID 623877;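 active = fluorescence-ratio B-score plate-corrected deviation score at least 3 library SD below zero, with starting fluorescence score within 5 deviations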;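 note: channel opened by trigger with iodide after compound preincubation; score built on the fluorescence ratio of max minus min over baseline; more negative score means more quench and so TMEM16A activation or potentiation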
MC4R ag barr: activates human MC4R beta-arrestin recruitment; activation, % at 8.9 µM; U2OS MC4R beta-arrestin complementation, luminescence; percent of melanotan II response, DMSO zero; AID 540308; 0.98% of 360,000 active;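 active = activation above a per-plate cutoff, the mean activation of sample wells on that plate plus 3 SD, cut at about 8% in these data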
Target sequence (P32245 whole entry, looked up): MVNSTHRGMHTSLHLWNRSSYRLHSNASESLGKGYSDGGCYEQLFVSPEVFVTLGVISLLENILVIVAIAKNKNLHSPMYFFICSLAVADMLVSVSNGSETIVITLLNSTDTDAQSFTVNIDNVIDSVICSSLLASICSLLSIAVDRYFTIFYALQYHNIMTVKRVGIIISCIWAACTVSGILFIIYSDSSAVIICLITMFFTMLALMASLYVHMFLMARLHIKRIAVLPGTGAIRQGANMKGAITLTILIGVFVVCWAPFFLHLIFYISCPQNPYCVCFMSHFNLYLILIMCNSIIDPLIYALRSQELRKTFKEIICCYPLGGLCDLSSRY
beta cell repl: MIN6 beta-cell proliferation induction | 0.29% of 330,000 active | AID 2380 | MIN6 cells proliferation, ATPlite luminescence, 48 h; cells starved in 0.2% serum; 100% = growth in 10% serum | proliferation, % at 10 µM;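 active = compounds whose signal lies at least 3.5 SD above the mean of all wells on their plate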;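 note: 0% = DMSO-treated cells in low-serum medium and 100% = 10% serum control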
HTR2A ag: agonists of mouse serotonin 5-HT2A receptor (HTR2A). P35363. CHO-K1 mHTR2A beta-arrestin complementation, luminescence; percent of 30 µM serotonin response. activation, % at 7.6 µM. 0.66% of 360,000 active. AID 624169;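 active = activation above a run cutoff, the mean activation of all tested compounds plus 3 SD, cut at about 14% in these data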;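 note: 0% = plate median of compound wells and 100% = 30 µM serotonin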
MC4R antag cAMP: human MC4R antagonism in cAMP assay. MC4R-expressing cells, MTII-stimulated cAMP, LANCE TR-FRET. inhibition, % at 6.5 µM. 0.48% of 360,000 active;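 active = inhibition above its plate's cutoff, the mean of tested wells on that plate plus 3 SD, cut at about 29% in these data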;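 note: 0% = Melanotan II alone and 100% = Melanotan II plus saturating MCL0020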
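Material – human MC4R-expressing U2OS cells · Repeats – no replicates · Detection – TR-FRET with Eu-cAMP and labeled anti-cAMP, 671 nm · Times – compound 30 min, challenge 1 h, detection 1 h · Compound – single nominal compound dose of 6.5 µM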
TMEM16A inh: inhibitors of mouse TMEM16A calcium-activated chloride channel. Q8BHY3. HEK293 TMEM16A/YFP iodide influx fluorescence, ionomycin. normalized B-score (activity score, 25-100; higher = stronger inhibition) at 10 µM. 1.2% of 310,000 active. AID 588511;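 active = ratio plate-corrected score three or more library SD toward inhibition, starting fluorescence score within five deviations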;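 note: score derived from kinetic fluorescence span divided by baseline fluorescence per well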
OPRM1 ag: OPRM1 agonism in mouse HTR2A counterscreen. shares compounds with HTR2A ag. U2OS OPRM1 beta-arrestin PathHunter, luminescence; DMSO 0%, DAMGO 9.3 µM 100%. activation, % at 9.3 µM. 5.3% of 2,300 active. AID 624380;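 active = mean activation above the mean of DMSO-only wells plus 3 SD, cut at about 0.5% in these data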
m5-HT2A ag conf: confirmation of mouse HTR2A serotonin receptor agonists | 19% of 2,300 active | CHO-K1 PathHunter beta-arrestin recruitment, luminescence; DMSO 0%, 30 µM serotonin 100% | AID 624381 | shares compounds with HTR2A ag | activation, % at 7.6 µM;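 active = mean activation across triplicates above the hit threshold derived in the original primary screen, cut at about 15% in these data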
* = called active by the depositor; i = inactive; / = not tested or not shown. Most compounds without a hit are left out; they make up all but 3.4% or so of the library.

SMILES	ANO1 activ	MC4R ag barr	beta cell repl	HTR2A ag	MC4R antag cAMP	TMEM16A inh	OPRM1 ag	m5-HT2A ag conf
CCCn1c(N2CCN(Cc3ccc(Cl)cc3)CC2)nc2ccccc21	i	0	-4	22*	2	i	0	13
Nc1ccc2nc(-c3ccccc3)[nH]c2c1	i	-1	-5	15*	12	i	0	-5
CC1(C)CC(=O)C(C(=O)c2ccccc2)C(=O)C1	i	-2	-1	19*	-3	i	0	-1
Cc1cc(NN)nc(NS(=O)(=O)c2ccc(Cl)cc2)n1	i	-1	1	16*	14	i	0	7
CN(C)c1ncc(S(=O)(=O)c2ccccc2)c(-c2ccc(Cl)cc2Cl)n1	i	4	-4	-7	4	i	/	/
CCOc1cc(C2C(C(C)=O)=C(C)Nc3ncnn32)ccc1O (centres undefined)	i	0	0	15*	15	i	-1	-3
O=C(CN1C(=O)NC(c2ccccc2)(c2ccccc2)C1=O)NCc1ccco1	i	-1	-1	15*	-4	/	0	4
O=C(O)C1C2CCC(C2)C1C(=O)NCCc1cccc(Cl)c1 (centres undefined)	i	-2	-1	24*	17	i	0	1
COc1ccc(N(C)C(=O)c2sc(Cl)nc2C)cc1	i	2	-1	0	17	i	/	/
COC(=O)[C@@H](Cc1c[nH]c2ccccc12)NC(=O)C1CCCN(S(=O)(=O)c2ccc(C)cc2)C1 (some centres undefined)	i	-2	-4	-8	8	i	/	/
COc1ccc(CN2CCN(Cc3c[nH]c4ccccc34)CC2CCO)cc1C (centres undefined)	i	2	-5	13	5	i	/	/
Cc1ccc(CN2CCN(c3ncccn3)CC2)o1	i	2	0	30*	-3	i	-1	60*
COc1cccc(C(=O)Nc2nc(-c3ccc4c(c3)OCO4)cs2)c1	i	0	-5	16*	-1	i	-1	-6
O=C(Cc1ccc(NC(=O)C2CCCN(C(=O)C3CCC3)C2)cc1)Nc1ccc(C(=O)N2CCOCC2)cc1 (centres undefined)	/	0	/	17*	5	/	0	1
O=C(NC1CC1)c1ccc2sc([C@H]3C[C@H](O)[C@@H](CO)O3)nc2c1	/	-1	/	8	-6	/	/	/
CCOc1ccccc1C=C1CCc2ccccc2C1=O	/	0	/	30*	0	/	0	9
O=C(NCC(=O)N(c1cccnc1)C(C(=O)NCc1ccco1)c1ccccc1)c1ccco1 (centres undefined)	i	1	0	15*	-3	i	0	10
Nc1c(C(=O)N/N=C/c2cccnc2)oc2nc(-c3ccco3)cc(-c3ccco3)c12	i	-2	-3	3	-6	i	/	/
CN1CCC(=C2c3ccccc3C(O)c3ccccc32)CC1 (centres undefined)	i	0	-4	-7	-4	i	/	/
Cc1ccn(CCNC(=O)C2CCC(=O)N(CCc3ccc(Cl)cc3)C2)n1 (centres undefined)	i	0	-2	24*	7	i	0	-3
O=C(c1ccc(S(=O)(=O)N2CCCCC2)cc1)N1CCN(c2ccccc2)CC1	i	-4	3	-4	0	i	/	/
O=C(CC1C(=O)NCCN1Cc1ccccc1C(F)(F)F)NCCn1cccn1 (centres undefined)	i	-1	-4	16*	3	i	0	0
C#CCOCCOCCOCCNc1nc(N2CCN(C(=O)[C@H]([C@@H](C)CC)n3cc(CCCN=C(N)N)nn3)CC2)nc(N2CCN(C(=O)[C@H](CCCCN)n3cc(CCCC)nn3)CC2)n1	i	-1	6	0	9	i	/	/
CC(C(=O)O)C(=O)O	i	0	-1	-5	6	i	/	/
